Screening results deposited in PubChem BioAssay by several laboratories.
NR1D1 modulator: modulators of human Rev-erb alpha DNA binding. Rev-erbα–FITC-DNA binding, fluorescence polarization, 90 min. activity, % at 10 µM. hit rate 0.79% among 370,000. AID 1259318;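 active = activity above about 14%, limit read from the data; passing the limit was not always enough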
MC4R ag barr: agonists of human melanocortin 4 receptor (MC4R) beta-arrestin | P32245 | U2OS MC4R beta-arrestin complementation, luminescence; percent of melanotan II response, DMSO zero | activation, % at 8.9 µM | hit rate 0.98% among 360,000 | AID 540308;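 active = activation above a per-plate cutoff, the mean activation of sample wells on that plate plus 3 SD, cut at about 8% in these data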
Target sequence (P32245 whole entry, looked up): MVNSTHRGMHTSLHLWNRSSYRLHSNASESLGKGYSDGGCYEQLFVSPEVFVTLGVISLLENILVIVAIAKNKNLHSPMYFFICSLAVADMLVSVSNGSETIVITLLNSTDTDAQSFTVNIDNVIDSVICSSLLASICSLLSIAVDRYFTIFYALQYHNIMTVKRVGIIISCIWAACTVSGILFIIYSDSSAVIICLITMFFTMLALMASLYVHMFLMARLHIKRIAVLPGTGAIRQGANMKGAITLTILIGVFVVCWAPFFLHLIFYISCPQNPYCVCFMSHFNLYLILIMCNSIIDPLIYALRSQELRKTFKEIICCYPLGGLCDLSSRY
NR2E3 ag-1: agonists of human nuclear receptor NR2E3 | Q9Y5X4 | hit rate 0.12% among 320,000 | inhibition of corepressor binding, % at 4.78 µM | AID 2300 | GST-NR2E3/biotin-RetCOR TR-FRET, 1536-well;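 active = percent inhibition above the cutoff of mean plus 3 SD of all tested compounds, set per screening campaign, cut at about 20% in these data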
Target sequence (Q9Y5X4 whole entry, looked up): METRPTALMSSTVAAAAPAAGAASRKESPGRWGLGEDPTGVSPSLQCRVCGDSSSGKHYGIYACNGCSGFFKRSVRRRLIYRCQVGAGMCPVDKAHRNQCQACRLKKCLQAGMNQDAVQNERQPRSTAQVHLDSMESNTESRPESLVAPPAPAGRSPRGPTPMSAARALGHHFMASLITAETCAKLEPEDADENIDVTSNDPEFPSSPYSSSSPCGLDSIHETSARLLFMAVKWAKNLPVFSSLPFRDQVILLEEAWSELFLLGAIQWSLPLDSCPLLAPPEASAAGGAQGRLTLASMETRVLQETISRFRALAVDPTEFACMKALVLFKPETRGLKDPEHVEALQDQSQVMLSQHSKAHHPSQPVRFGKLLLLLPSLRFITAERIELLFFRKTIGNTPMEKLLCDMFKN
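Assay system: NR2E3–RetCOR corepressor complex. Quantity: 1.35 nM GST-NR2E3. Buffer or medium: pH 7.5 Tris-based buffer. Reagent: biotinylated RetCOR corepressor at 7 nM final. Schedule: 5 h at 4 °C. Detection: TR-FRET, emission read at 617 and 671 nm. Replicates: one well per compound, singlicate testing.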
PG9 Ab binder: binds the HIV-1 gp120 antibody PG9 | TR-FRET gp120-PG9 antibody binding | inhibition, % at 6.7 µM | hit rate 0.43% among 360,000; in the data active = inhibition above about 8.5%
MC4R antagonist: blocks human MC4R cAMP signaling | P32245 | MC4R-expressing cells, MTII-stimulated cAMP, LANCE TR-FRET | inhibition, % at 6.5 µM | hit rate 0.48% among 360,000 | AID 540295;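 active = inhibition above its plate's cutoff, the mean of tested wells on that plate plus 3 SD, cut at about 29% in these data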
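material = U2OS cells stably expressing human melanocortin 4 receptor (MC4R) | also added = Melanotan II challenge | dosing = single nominal compound dose of 6.5 µM | detection = TR-FRET with Eu-cAMP and labeled anti-cAMP, 671 nm | replication = singlicate | timing = compound 30 min, challenge 1 h, detection 1 h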
NR2E3 ag-2: human photoreceptor-specific nuclear receptor agonism; Q9Y5X4; CHO-S Gal4-NCOR/VP16-NR2E3 two-hybrid, luciferase; inhibition of corepressor binding, % at 3.98 µM; hit rate 0.35% among 360,000;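 active = inhibition above the mean of all tested compounds plus 3 SD, cut at about 70% in these data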;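 also: higher means lower luciferase signal from less NR2E3 corepressor binding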
MC4R barr conf: human MC4R beta-arrestin agonism confirmation | U2OS MC4R beta-arrestin recruitment, luminescence; scaled DMSO 0%, Melanotan II 100% | shares compounds with MC4R ag barr | activation, % at 8.9 µM | hit rate 31% among 2,400;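 active = mean activation across replicates above the hit cutoff set in the earlier primary screen, cut at about 8% in these data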
MOR-DOR barr ag: OPRM1-OPRD1 heterodimer agonism counter-screen | shares compounds with MC4R ag barr | U2OS PathHunter beta-arrestin, beta-gal luminescence; percent of deltorphin B response, DMSO zero | activation, % at 9.2 µM | hit rate 5.8% among 2,400;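 active = mean activation across replicates exceeds the hit threshold derived in the earlier primary screen, cut at about 18% in these data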
NR2E3 ag confirm: confirmation of human NR2E3 agonists. shares compounds with NR2E3 ag-2. CHO-S mammalian two-hybrid NR2E3-NCOR, luciferase luminescence. inhibition, % at 3.98 µM. hit rate 51% among 2,300;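 active = average inhibition above a cutoff equal to the mean inhibition of all tested compounds plus one SD, cut at about 70% in these data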
GAL4-VP16 luc: GAL4-VP16 reporter inhibition in NR2E3 agonist counterscreen | hit rate 29% among 2,300 | inhibition, % at 3.98 µM | AID 624379 | CHO-S GAL4-VP16 luciferase reporter, luminescence | shares compounds with NR2E3 ag-2;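 active = mean inhibition above a cutoff equal to the average over all tested compounds plus one standard deviation, cut at about 70% in these data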;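 also: luciferase from a UAS reporter driven by GAL4-VP16 transactivation; higher means less reporter light so more repression of VP16 activity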
Large screens that a line does not name were inactive (follow-up assays come after a bar, where shown). Hits are enriched below; roughly 2.7% of the tested compounds scored in any of these assays.

O=C(Nc1ccccc1F)NC1CC1	none
O=S(=O)(C/C(=C/CO)S(=O)(=O)c1ccccc1)c1ccccc1	none | NR2E3 ag confirm inactive | GAL4-VP16 luc inactive
CCN(CC)CCn1c2c(c(SCC(=O)Nc3cc(C)ccc3C)nc1=O)CCC2	none
COc1ccc(-c2nnc3ccc(SC(C(C)=O)C(C)=O)nn23)cc1OC	none
Cc1ccccc1OCC(=O)Nc1sc2c(c1C#N)CC(C)(C)NC2(C)C	none
CN(C)C(=O)c1cccc(-c2cnc3c(NC=O)cc(-c4ccccc4F)cn23)c1	MC4R ag barr 9.8 (no result: NR2E3 ag-1) | MC4R barr conf 11 | MOR-DOR barr ag inactive
CCN(CC)c1nc(OCCNC(=O)Nc2ccccc2)nc(N(CC)CC)n1	MC4R ag barr 13 | MC4R barr conf inactive | MOR-DOR barr ag inactive
CC(C)(C)[C@H]1C=C(C(=O)Nc2ccccc2)O[C@@H](OCCCCO)C1	none | NR2E3 ag confirm inactive | GAL4-VP16 luc inactive
CCCC(=O)N1c2ccccc2C(N(C(C)=O)c2ccccc2)CC1C (centres undefined)	none
COc1cccc(/C=N/n2nnnc2N)c1O	none
Cc1ccccc1N(C(=O)CNC(=O)c1ccco1)C(C(=O)NC1CCCCC1)c1ccncc1 (centres undefined)	none
Cc1cc(C)c(C#N)c(SCC(=O)Nc2nnc(-c3ccccc3)s2)n1	MC4R ag barr 16 | MC4R barr conf inactive | MOR-DOR barr ag inactive
Cn1c(=O)c2cc(NC(=O)CCc3cccc(Cl)c3)ccc2n1Cc1cccc(C(F)(F)F)c1	MC4R ag barr 14 (no result: NR2E3 ag-1) | MC4R barr conf inactive | MOR-DOR barr ag inactive
OC1(c2cccc(C(F)(F)F)c2)CCN(c2ncnc3c2[nH]c2ccccc23)CC1	MC4R ag barr 11 | MC4R barr conf inactive | MOR-DOR barr ag inactive | NR2E3 ag confirm inactive | GAL4-VP16 luc inactive
O=C(Cc1ccc(Cl)cc1)Nc1ncc([N+](=O)[O-])s1	none (no result: NR2E3 ag-1)
Cc1nc2c(sc(=S)n2Cc2ccco2)c(=O)n1CC(=O)Nc1ccc(F)cc1	MC4R ag barr 15 | MC4R barr conf inactive | MOR-DOR barr ag inactive
C=CCc1cc(/C=N\NC(=O)CSc2nnc(CCCc3ccc(OC)c(C)c3)o2)cc(OC)c1O	MC4R ag barr 23 | MC4R barr conf inactive | MOR-DOR barr ag inactive
Cc1cccc(Nc2nnc(SCC(=O)NC(=O)Nc3ccc4c(c3)OCCO4)s2)c1	MC4R ag barr 22 | MC4R barr conf 11 | MOR-DOR barr ag inactive
COc1ccc(OC)c(S(=O)(=O)N/N=C\c2ccc3c(c2)OCO3)c1	none
COc1cccc(/C=C2\NC(=O)NC2=O)c1O	none
Cc1ccccc1Cn1cccc1/C=C1/C(=N)N2C=CSC2=NC1=O	MC4R ag barr 14 | MC4R barr conf inactive | MOR-DOR barr ag inactive
COc1ccc(CCCc2nnc(SCC(=O)N/N=C\c3ccc(O)c(OC)c3)o2)cc1C	none
Cc1ccc(NC(=O)c2sc(N)nc2-c2ccc([N+](=O)[O-])cc2)cc1C	MC4R ag barr 11 | MC4R barr conf inactive | MOR-DOR barr ag inactive
Cc1nnnn1/C(=C\c1ccccc1)C(=O)OCC(=O)Nc1ccc(Cl)cc1F	MC4R ag barr 37 | MC4R barr conf 24 | MOR-DOR barr ag inactive | NR2E3 ag confirm inactive | GAL4-VP16 luc inactive
Cn1c2ccccc2c(=O)c2ccc(C#CC3(O)CCCCC3)cc21	none | NR2E3 ag confirm inactive | GAL4-VP16 luc inactive
O=C(Nc1ccccc1)Nc1cc(OCC(F)(F)F)cc(OCC(F)(F)F)c1	MC4R ag barr 10 (no result: NR2E3 ag-1) | MC4R barr conf inactive | MOR-DOR barr ag inactive | NR2E3 ag confirm inactive | GAL4-VP16 luc inactive
O=C1/C(=C/c2cccc([N+](=O)[O-])c2)CCc2ccccc21	none
Cc1cc(CSc2ccccc2)ccc1NC(=O)c1ccc(Br)cc1	MC4R ag barr 9.9 | MC4R barr conf 12 | MOR-DOR barr ag inactive
CCOC(=O)C1(Cc2cccc(OC)c2)CCN(C/C=C/c2ccccc2)CC1	MC4R ag barr 12 | MC4R barr conf 10 | MOR-DOR barr ag inactive
O=C1c2cccc3cccc(c23)C(=O)N1CC1CCN(CC(O)COc2ccc3ccccc3c2)CC1 (centres undefined)	MC4R ag barr 55 | MC4R barr conf 22 | MOR-DOR barr ag inactive | NR2E3 ag confirm inactive | GAL4-VP16 luc inactive
C=CCOc1c(CNC2CCCC2)cc(Cl)cc1OC	none
Cn1c(=O)oc2cc(S(=O)(=O)N3CCN(c4cccc(Cl)c4)CC3)ccc21	MC4R ag barr 11 | MC4R barr conf inactive | MOR-DOR barr ag inactive
CCCCN(C(=O)CSc1nn(-c2ccc(F)cc2)c(=S)s1)c1c(N)n(CCCC)c(=O)[nH]c1=O	none
COc1ccc(S(=O)(=O)NC2CC(=O)N(c3ccc4c(c3)OCCO4)C2)cc1 (centres undefined)	none
COc1ccc(Nc2nc(-c3cc4cccc(OC)c4oc3=O)cs2)cc1	MC4R ag barr 20 | MC4R barr conf inactive | MOR-DOR barr ag inactive
CCSc1nc2cc(C(=O)OC)ccc2c(=O)n1CC	none
O=C(CCCCCNc1nc(=S)[nH]c2ccccc12)NCCc1ccc(Cl)cc1	MC4R ag barr 12 | MC4R barr conf 11 | MOR-DOR barr ag inactive
O=C(Oc1ccnc2cc(Cl)ccc12)N1CCCCCC1	none | NR2E3 ag confirm inactive | GAL4-VP16 luc inactive
CCOc1ccc(C(=O)N2CCc3cc(OC)c(OC)cc3C2)cc1OCC	none
Cc1ccc2cc(/C=C(\C#N)C(N)=O)c(N3CCCCC3)nc2c1	none
Cc1ccc(S(=O)(=O)N2CCOCC2)cc1C(=O)Nc1ccc(N2CCCCCC2)cc1	none (no result: NR2E3 ag-1) | NR2E3 ag confirm inactive | GAL4-VP16 luc inactive
O=C(Nc1ccn(Cc2c(F)c(F)cc(F)c2F)n1)c1ccc(COc2cc(Cl)ccc2Cl)o1	MC4R ag barr 11 | MC4R barr conf inactive | MOR-DOR barr ag inactive
C/C(=N/NC(=O)CNC(=O)c1cccs1)c1ccc(Cl)cc1	none
